In the library only some 2.1% were active in any assay of this set; here they are far more common.
GSK3B inh – human GSK3beta kinase inhibitors, primary screen, biochemical, cell-free homogeneous, HTS | Glycogen synthase kinase-3 beta (Homo sapiens), P49841 | GST-GSK3beta kinase, ADP-Glo luminescence, 60 min; hits give low values | activity score (negative = inhibition), % at 10 µM | hit rate 0.038% among 300,000;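 active = more than half of replicate wells score below -50%, meaning over 50% inhibition versus plate controls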;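 note: 0% = median DMSO wells and -100% = median GW8510 positive control wells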
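Assay system: GST-tagged human GSK3beta kinase, cell-free; Input: 1.6 ng GSK3beta; Medium: Tris/MgCl2 kinase buffer; Timing: 60 min enzyme reaction, room temperature; Signal: ADP-Glo luminescence quantifying ADP generated by kinase; Evaluation: score relative to plate controls; Benchmarks: DMSO neutral wells and GW8510 at 20 µM as positive.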
MEKK3 PB1 HTS – modulators of MEKK3-MEK5 PB1 binding, primary screen, biochemical, wildtype MEKK3, multiplex bead flow cytometry, Alexa488-MEK5 | Mitogen-activated protein kinase kinase kinase 3 (Homo sapiens), Q99759 | AID 1529, 2009 | hit rate 1.4% among 290,000 | binding response (% of control), % at 10 µM | bead-based flow cytometry, Alexa488-MEK5 binding to MEKK3; actives lie on both sides; 0 = blocked by unlabeled MEK5, 100 = vehicle;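 active = binding response more than 3 SD above or below the average of its plate-row segment, actives on both sides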;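 note: Alexa488 bead fluorescence after subtracting the streptavidin-only scavenger bead signal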
MEKK2wt PB1 HTS – modulators of MEK5 binding to wildtype MEKK2, primary screen, biochemical, multiplex bead flow cytometry, Alexa488-MEK5. hit rate 1.1% among 290,000. binding response (% of control), % at 10 µM. Alexa488-MEK5 binding to MEKK2 WT; actives lie on both sides. Mitogen-activated protein kinase kinase kinase 2 (Homo sapiens), Q9Y2U5; in the data active = binding response below about 67% or above about 130%
GSK3A inh – blockers of GSK3A enzyme activity – biochemical, luminescence, cell-free homogeneous, HTS, primary screen; Glycogen synthase kinase-3 alpha (Homo sapiens), P49840; GSK-3 alpha kinase, ADP-Glo luminescence, 60 min; inhibition, % at 10 µM; hit rate 0.1% among 320,000;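 active = more than half of replicates show inhibition above 20%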;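 note: GST-tagged GSK-3 alpha with peptide substrate and 25 µM ATP; 0% = DMSO neutral wells and 100% = GW8510 positive control wells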
STK33 inh – inhibitors of purified STK33 kinase, primary screen, biochemical, ADP-Glo luminescence, homogeneous, cell-free | hit rate 0.073% among 320,000 | Serine/threonine-protein kinase 33 (Homo sapiens), Q9BYT3 | MBP phosphorylation | inhibition, % at 10 µM;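 active = inhibition at or above 25%, using the most active replicate where run in duplicate; inactive = inhibition below 25%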
Target sequence (Q9BYT3 whole entry, looked up): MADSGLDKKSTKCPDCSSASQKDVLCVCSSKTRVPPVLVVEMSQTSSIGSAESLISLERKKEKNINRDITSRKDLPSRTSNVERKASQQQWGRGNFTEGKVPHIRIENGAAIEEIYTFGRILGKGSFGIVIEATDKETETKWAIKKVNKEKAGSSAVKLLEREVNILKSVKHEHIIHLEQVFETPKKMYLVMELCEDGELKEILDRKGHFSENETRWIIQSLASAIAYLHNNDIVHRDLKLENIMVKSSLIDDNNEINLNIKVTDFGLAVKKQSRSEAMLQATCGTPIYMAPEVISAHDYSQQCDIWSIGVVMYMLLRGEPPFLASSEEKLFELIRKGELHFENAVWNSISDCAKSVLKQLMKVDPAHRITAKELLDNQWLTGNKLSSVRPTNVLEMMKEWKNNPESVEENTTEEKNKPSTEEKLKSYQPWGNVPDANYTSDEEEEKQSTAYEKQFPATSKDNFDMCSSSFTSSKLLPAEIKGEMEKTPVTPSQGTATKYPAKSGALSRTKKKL
MEKK2 mut-MEK5 – MEK5 binding signal on mutant MEKK2 PB1, primary screen, biochemical, multiplex bead flow cytometry, Alexa488-MEK5; Alexa488-MEK5 binding to MEKK2 mutant; hit rate 0.35% among 290,000; percent response, % at 10 µM; in the data active = percent response above about 24%, passing the limit was not always enough
MEKK2wt confirm – modulators of MEK5 binding to wildtype MEKK2, confirmation, biochemical, single concentration, multiplex bead flow cytometry | AID 1892, 2009 | hit rate 2.4% among 5,900 | Alexa488-MEK5 binding to MEKK2 WT; actives lie on both sides | binding response (% of control), % at 10 µM | shares compounds with MEKK3 PB1 HTS; in the data active = binding response below about 16% or above about 210%; inactive = in between
MEKK2mut-MEK5 – mutant MEKK2 PB1-MEK5 binding signal retest – biochemical, single concentration, multiplex bead flow cytometry, confirmation; percent response, % at 10 µM; Alexa488-MEK5 binding to MEKK2 mutant; shares compounds with MEKK3 PB1 HTS; hit rate 2% among 5,900; in the data active = percent response mostly above about 71%, no sharp cut-off; inactive = mostly below about 38%;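 note: higher means compound restores mutant binding toward wildtype level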
MEKK3 confirm – MEKK3 wild-type PB1 binding to MEK5, inhibitors, confirmation, biochemical, bead multiplex flow cytometry, single concentration, wildtype; shares compounds with MEKK3 PB1 HTS; Alexa488-MEK5 binding to MEKK3; hits give low values; binding response (% of control), % at 10 µM; hit rate 1.8% among 5,900; AID 1894, 2009;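 active = binding response below 72% of control, or above a set upper limit, though filed actives all read lower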;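 note: 100% = DMSO only wells and 0% = binding blocked by excess unlabeled MEK5; lower values mean stronger disruption of MEK5 binding to MEKK3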
* hit, by the source's call; . = no result given; [ ] = another dose, or the depositor's remark.

SMILES	GSK3B inh	MEKK3 PB1 HTS	MEKK2wt PB1 HTS	GSK3A inh	STK33 inh	MEKK2 mut-MEK5	MEKK2wt confirm	MEKK2mut-MEK5	MEKK3 confirm
COc1ccc(N2CC(C(=O)Nc3nnc(SCc4ccccn4)s3)CC2=O)cc1 (stereo not given)	0.3	133.0*	99.0	-0.6	-0.6	-1.0	1.0*[inhibitor]	-29.0	2.0*
COC(=O)c1ccc(Oc2ccc(C(F)(F)F)cn2)cc1	-2.9	152.0*	129.0	1.2	-0.3	7.0	103.0	-2.0	96.0
Cc1cc(C(=O)NCCN2CCN(c3cccc(Cl)c3)CC2)n(-c2ccccc2)n1	.	108.0	124.0	-1.5	-0.6	12.0	.	.	.
COc1ccc(/C=C/c2cc(-c3ccc(C)cc3)o[n+]2C)cc1	-3.6	109.0	155.0*	0.1	1.5	18.0	112.0	9.0	95.0
N#Cc1ccc(S(=O)(=O)NC2CCCCNC2=O)cc1 (stereo not given)	-2.0	103.0	106.0	-2.9	-0.3	4.0	.	.	.
O=C(CN1C(=O)CCSc2ccc(S(=O)(=O)N3CCOCC3)cc21)Nc1cccc(F)c1	-2.3	104.0	103.0	0.5	0.2	4.0	.	.	.
CC(Sc1nc(-c2ccccc2)cs1)C(=O)Nc1ccc(Cl)cn1 (stereo not given)	-1.0	149.0*	111.0	-1.1	0.1	1.0	110.0	-1.0	105.0
COc1ccc(C(=O)NCc2nnc(SCC(=O)Nc3ccccc3F)o2)cc1	1.6	3.0*[inhibitor]	3.0*[inhibitor]	0.3	0.1	-67.0	105.0	5.0	102.0
c1cc2nc(C34CC5CC(CC(C5)C3)C4)[nH]c2cn1	0.8	2.0*[inhibitor]	3.0*[inhibitor]	4.8	-0.3	-15.0	96.0	-3.0	97.0
COc1cc(/C=C/C(=O)CC(=O)/C=C/c2ccc(O)c(OC)c2)ccc1O	-1.8	75.0	14.0*	-0.7	63.9*	40.0*	88.0	-6.0	88.0
Cc1ccc(C)n1CCN1CCN(S(=O)(=O)c2ccc(F)cc2F)CC1	0.2	100.0	98.0	-2.6	-0.4	-2.0	.	.	.
COc1ccc(CCN2C(=NC(=O)CC(C)C)SC3CS(=O)(=O)CC32)cc1OC (stereo not given)	-0.1	99.0	97.0	-0.9	0.7	0.0	.	.	.
COc1ccc(Nc2nc(-c3ccccc3)c3ccccc3n2)cc1	1.2	109.0	132.0	-2.4	-0.7	22.0	.	.	.
CCCCn1c(-c2ccc(C(C)(C)C)cc2)nc2cc3[nH]c(=O)c(C(C)C)nc3cc21	1.6	93.0	69.0*[inhibitor]	-1.4	-0.7	-11.0	83.0	-6.0	96.0
C#CCOCCOCCOCCNc1nc(N2CCN(C(=O)[C@H](CCCCN)n3cc(C(N)CC(C)C)nn3)CC2)nc(N2CCN(C(=O)[C@H](CCC(=O)O)n3cc(C(N)[C@H](C)CC)nn3)CC2)n1 (stereo not given in full)	-0.6	104.0	107.0	-2.6	0.6	10.0	.	.	.
CC(NCC(O)COCCC12CC3CC(CC(C3)C1)C2)c1ccccc1 (stereo not given)	-0.4	99.0	139.0*	.	1.0	13.0	114.0	3.0	98.0
CC(=O)Nc1nc(C(=O)O)cs1	-1.2	93.0	98.0	-4.4	-0.4	-2.0	.	.	.
CCOC(=O)CNC(=O)c1cccnc1Oc1ccc(Cl)cc1	0.6	102.0	104.0	-2.5	0.1	2.0	.	.	.
CCOc1cccc(/C=C(\C#N)C(=O)NC2CC2)c1	1.8	.	.	-3.0	-1.0	.	.	.	.
COc1ccc2c(c1)C(c1cccs1)=NNC(c1ccncc1)=N2	-5.7	103.0	110.0	2.3	-0.6	3.0	.	.	.
O=C(N=Nc1c(O)[nH]c2ccccc12)c1cccs1	-3.7	95.0	102.0	-0.9	2.4	-1.0	.	.	.
CCCC(=O)Nc1ccc2nc(SCC(=O)Nc3ccc(N4CCOCC4)c(Cl)c3)sc2c1	0.0	.	.	4.9	1.8	.	.	.	.
Cc1cc2nc(-c3ccc(SCC(=O)Nc4ccc(S(=O)(=O)N5CCCC5)cc4)nc3)[nH]c2cc1C	1.0	132.0*	105.0	-1.5	2.0	1.0	94.0	0.0	98.0
Cc1cc(Nc2ncc(Cl)cc2Cl)n(-c2ccccc2)n1	-0.2	139.0*	108.0	-4.6	-1.4	1.0	110.0	6.0	104.0
Cc1cc(NC(=O)c2sc(Nc3ccc(F)c(Cl)c3)nc2N)no1	1.2	105.0	101.0	-1.6	-2.2	-2.0	.	.	.
SMILES	GSK3B inh	MEKK3 PB1 HTS	MEKK2wt PB1 HTS	GSK3A inh	STK33 inh	MEKK2 mut-MEK5	MEKK2wt confirm	MEKK2mut-MEK5	MEKK3 confirm
O=C(Nc1ccc(Br)cc1)C1CCN(C(=O)c2ccc(F)cc2)CC1	-0.4	150.0*	105.0	-2.4	-1.1	2.0	98.0	-11.0	96.0
CCCCC(O)(c1ccc(F)cc1)C(CN1CCOCC1)c1ccc(Cl)cc1 (stereo not given)	-0.2	100.0	102.0	-0.8	-1.5	3.0	.	.	.
CN(CCO)c1cc(N2CCC3(CC2)OCCO3)c2nonc2c1[N+](=O)[O-]	-31.5	74.0*[inhibitor]	105.0	-0.2	-0.6	-1.0	98.0	-2.0	100.0
COc1nc(-c2ccccc2)ccc1-c1noc(-c2ccccc2)n1	-6.2	105.0	100.0	.	-0.5	1.0	.	.	.
CCOC(=O)Cn1c(=N)n(CCOc2ccc3ccccc3c2)c2ccccc21	-2.5	105.0	146.0*	3.5	0.0	19.0	150.0	23.0	104.0
O=C(NCc1ccco1)c1ccc(=O)[nH]n1	2.3	82.0*[inhibitor]	90.0	9.2	6.8	-11.0	117.0	1.0	103.0
Fc1cccc(Cl)c1CN1CCN(c2nc3ccccc3s2)CC1	-0.5	99.0	98.0	-2.6	-0.8	1.0	.	.	.
COc1ccc(NC(=O)C23CC4CC(C2)CC(c2ccc(C)cc2)(C4)C3)cc1	-1.5	150.0*	117.0	-2.1	-2.4	1.0	105.0	5.0	107.0

Assay outcomes as filed in PubChem BioAssay.
